High-throughput results deposited in PubChem by Broad Institute.
This is a sample that favours compounds with a hit; in the whole collection about 1.5% have one here.
C-LANA FP: KSHV C-LANA DNA binding inhibition; MBP-C-LANA/FAM-LBS DNA binding, fluorescence polarization; inhibition, % at 9 µM; 340,000 tested, 0.078% active;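 active = highest replicate inhibition at or above 60% at 9 µM, even if other replicates fall short; inactive = all replicates below 60% inhibition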
CaV13 ICDI inh: Disruptors of the CACNA1D IQ motif to Ca2+-dependent inactivation inhibitor domain association, primary screening, Förster resonance energy transfer in intact living … | HEK cells, CFP/YFP FRET ICDI-IQ, plate reader, 10 min; percent FRET-ratio fall versus neutral wells | inhibition, % at 12.3 µM | 340,000 tested, 0.098% active;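 active = mean replicate inhibition of at least 30% and at least 1% of replicates passing that level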
CAL PDZ FP-1: CAL PDZ (human) peptide binding inhibition; 300,000 tested, 0.92% active; Q9HD26; purified CAL PDZ, TMR-peptide fluorescence polarization, 1 h; AID 602252; inhibition, % at 24.9 µM;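 active = mean inhibition of at least 30% with at least half of replicates also reaching 30%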
CAL PDZ FP-2: inhibitors of human CAL PDZ peptide binding; Q9HD26; purified CAL PDZ, TMR-peptide fluorescence polarization, 1 h; inhibition, % at 20 µM; 330,000 tested, 0.02% active;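 active = highest replicate inhibition of at least 40%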
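Read-out basis: mP drop reported as inhibition | Assay system: Tagged CAL PDZ protein CerCALP, purified | Benchmarks: Unlabelled peptide for full inhibition, DMSO wells as neutral | Schedule: 1 h incubation at room temperature before polarization reading | Buffer or medium: Sodium phosphate/NaCl buffer pH 7.4 with TCEP, IgG, Thesit | Doses: Single point, 20 µM | Measured by: Fluorescence polarization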
LANA-H2B inh: blocks KSHV LANA binding to histone H2A/H2B; cell-free LANA-H2A/H2B peptide, fluorescence polarization; inhibition, % (test concentration not listed); Q9QR71; 320,000 tested, 0.6% active; AID 2629; in the data active = inhibition mostly above about 10%, no sharp cut-off; inactive = mostly below about 6.7%
Target sequence (Q9QR71 whole entry, looked up): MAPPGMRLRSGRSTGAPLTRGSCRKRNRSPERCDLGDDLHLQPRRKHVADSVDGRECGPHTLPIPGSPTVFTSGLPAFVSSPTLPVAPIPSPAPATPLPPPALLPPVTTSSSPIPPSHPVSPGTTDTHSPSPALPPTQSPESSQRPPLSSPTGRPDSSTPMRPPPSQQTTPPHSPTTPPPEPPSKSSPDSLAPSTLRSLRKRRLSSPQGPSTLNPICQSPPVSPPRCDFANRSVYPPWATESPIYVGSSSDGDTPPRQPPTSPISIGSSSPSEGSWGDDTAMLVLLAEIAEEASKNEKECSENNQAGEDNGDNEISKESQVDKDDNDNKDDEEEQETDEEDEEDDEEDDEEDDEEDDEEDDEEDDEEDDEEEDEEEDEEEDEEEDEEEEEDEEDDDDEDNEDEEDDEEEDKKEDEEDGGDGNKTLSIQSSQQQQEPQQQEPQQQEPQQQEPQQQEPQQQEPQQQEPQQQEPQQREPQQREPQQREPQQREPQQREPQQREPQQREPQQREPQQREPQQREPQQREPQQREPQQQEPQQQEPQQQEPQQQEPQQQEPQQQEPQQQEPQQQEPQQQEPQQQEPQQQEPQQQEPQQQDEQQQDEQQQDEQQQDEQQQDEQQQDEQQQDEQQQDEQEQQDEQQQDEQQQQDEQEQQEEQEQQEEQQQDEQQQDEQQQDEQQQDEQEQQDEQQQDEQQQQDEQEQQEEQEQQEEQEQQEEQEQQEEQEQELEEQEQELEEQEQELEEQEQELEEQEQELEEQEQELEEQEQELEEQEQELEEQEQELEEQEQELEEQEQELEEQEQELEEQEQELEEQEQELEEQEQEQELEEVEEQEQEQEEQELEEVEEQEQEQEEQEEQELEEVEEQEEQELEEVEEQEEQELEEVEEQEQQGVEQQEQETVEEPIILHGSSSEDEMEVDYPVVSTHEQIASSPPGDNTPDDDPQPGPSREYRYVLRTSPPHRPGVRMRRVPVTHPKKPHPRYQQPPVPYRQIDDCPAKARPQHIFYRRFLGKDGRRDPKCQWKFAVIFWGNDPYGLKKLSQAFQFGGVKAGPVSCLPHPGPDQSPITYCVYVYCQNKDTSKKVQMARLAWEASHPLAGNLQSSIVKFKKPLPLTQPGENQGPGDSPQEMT
Keap1-Nrf2 PPI: inhibitors of human Keap1-Nrf2 protein-protein interaction; Q14145; Keap1 Kelch-Nrf2 peptide fluorescence polarization, 1536-well; inhibition, % at 9.4 µM; 340,000 tested, 0.15% active; AID 504523; in the data active = inhibition above about 12%;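 also: human Keap1 Kelch domain with fluorescein labeled Nrf2 9mer peptide probe; higher means more block of Keap1 binding to Nrf2 peptide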
Of the large screens only hits and unclear results are named; the others gave an inactive call; ! = repeats disagree.

Cc1cnc(NC(=O)NCC2CCCC(CNC(=O)Nc3ncc(C)s3)C2)s1 (centres undefined)	CAL PDZ FP-1 67.4
COc1cc(NS(=O)(=O)c2ccc(NC(=S)NC(=O)C3CCCC3)cc2)nc(OC)n1	none
CC(Oc1ccccc1)C(=O)N1CCN=C1SCc1ccc(F)cc1 (centres undefined)	none (no result: CAL PDZ FP-1)
O=C(Nc1nnc(-c2cccs2)s1)c1cccc(F)c1	none
CN(C)CCCNc1cc(O)c2ncccc2c1	Keap1-Nrf2 PPI 22.4
O=S(=O)(c1ccc2c(c1)CCCN2)N1CCCC1	CAL PDZ FP-1 58.3
Cc1cc(NC(=O)c2n[nH]c(=O)c3ccccc23)ccc1Br	none (no result: C-LANA FP, CAL PDZ FP-1, CAL PDZ FP-2, Keap1-Nrf2 PPI)
CC(=O)c1cccc(OCC(=O)N(C)CC(=O)Nc2ccc(F)cc2)c1	LANA-H2B inh 17.3 (no result: C-LANA FP, CAL PDZ FP-1, CAL PDZ FP-2, Keap1-Nrf2 PPI)
O=C(NCC(=O)N1CCN(S(=O)(=O)c2ccccc2)CC1)c1ccc(Br)o1	none
Cc1nc(N2CCc3ccccc3C2)[nH]c(=O)c1Cc1ccccc1	LANA-H2B inh 11.5
Fc1ccccc1CN1CCCCCCC1	none
COc1ccc(OC)c(N(CC(=O)NCCc2ccc(OC)c(OC)c2)S(=O)(=O)c2ccccc2)c1	none
O=S(=O)(c1ccc(NC(=S)NCc2cccnc2)cc1)N1CCCCC1	none (no result: CAL PDZ FP-1)
CC(C)S(=O)(=O)c1nsc2nc(=O)c(/C=C3\C=Nc4ccccc43)c(N)n12	none
COC1OC2COC(c3ccccc3)OC2C2OC12 (centres undefined)	CAL PDZ FP-1 143.9 (no result: LANA-H2B inh)
Cc1nc(C(=O)Nc2ccccc2Cl)cc2c1[nH]c1ccccc12	LANA-H2B inh 8.3
CCOC(=O)c1ccccc1NC(=O)COC(=O)CN1C(=O)C2CC=CCC2C1=O (centres undefined)	LANA-H2B inh 161.7
CN(Cc1c(C(=O)N2CCCCCCC2)nc2ccc(Cl)cn12)C1CCOC1 (centres undefined)	LANA-H2B inh 19
Cc1nn(Cc2c(Cl)cccc2Cl)c(C)c1NC(=O)c1sc2ccccc2c1Cl	none
CC(=O)Nc1cccc(-c2ccnc3c2CC(C(=O)NCc2ccc(N(C)C)cc2)O3)c1 (centres undefined)	none (no result: C-LANA FP, CAL PDZ FP-1, CAL PDZ FP-2, LANA-H2B inh, Keap1-Nrf2 PPI)
CCOc1ccc(C2C(C(=O)OC)=CN(CCOC)C=C2C(=O)OC)cc1	none
CC1CN(CCOc2ccc(F)cc2)CC(C)O1 (centres undefined)	CAL PDZ FP-1 42
COC(=O)C1=C(C)N(Cc2ccccc2C(F)(F)F)C(=NCc2ccc(OC)cc2)NC1c1ccc(F)cc1 (centres undefined)	none (no result: C-LANA FP, CAL PDZ FP-1, CAL PDZ FP-2, LANA-H2B inh, Keap1-Nrf2 PPI)
CCN(CC)CCNC(=O)c1sc2nc(-c3ccccc3)cn2c1C	CaV13 ICDI inh 48 (no result: CAL PDZ FP-1)
Cc1cc(C)c(S(=O)(=O)NC2CCN(Cc3ccccc3)CC2)c(C)c1	none
CC(Oc1ccccc1)c1ccnc2nc(/N=C/N(C)C)nn12 (centres undefined)	none (no result: CAL PDZ FP-1)
O=[N+]([O-])c1ccccc1S(=O)(=O)N(CC1CO1)c1ccccc1 (centres undefined)	LANA-H2B inh 13
CCCCS(=O)(=O)N1CCCc2nc(-c3ccc(F)cc3)ccc21	none (no result: C-LANA FP, CAL PDZ FP-1, CAL PDZ FP-2, LANA-H2B inh, Keap1-Nrf2 PPI)
COc1ccccc1CNc1ccc2nnc(CCNC(=O)c3ccc(C)cc3)n2n1	none
O=C(Nc1ccc2[nH]c(=O)[nH]c2c1)c1cc(F)c(F)cc1Cl	CAL PDZ FP-1 54.7
O=c1[nH]c(/C(Cl)=C/c2cccc(F)c2)nc2cc(C(F)(F)F)ccc12	none
CC(=O)Nc1ccc(S(=O)(=O)NCCC(=O)OCc2nc(N)nc(Nc3ccccc3C)n2)cc1	LANA-H2B inh 157.2 (no result: CaV13 ICDI inh)
COc1ccc(C(CNC(=O)C2COc3ccccc3O2)N2CCCC2)cc1 (centres undefined)	CAL PDZ FP-1 68
COc1n[nH]c(C(=O)NCc2ccccc2)c1[N+](=O)[O-]	none
CCN(CCCNC(=O)C1c2ccccc2C(=O)N(CCOC)C1c1ccc(F)cc1)Cc1ccccc1 (centres undefined)	C-LANA FP 83.2
